Reference: ChEMBL document CHEMBL3804799, “Synthesis and Biological Evaluation of Novel σ1 Receptor Ligands for Treating Neuropathic Pain: 6-Hydroxypyridazinones” (J Med Chem, 2016)

Columns and labels:
[1] = molecular target: Sigma non-opioid intracellular receptor 1 (Cavia porcellus, UniProt Q60492); assay: Displacement of [3H]-(+)-pentazocine from Sigma1 receptor in Dunkin Hartley guinea pig brain membrane after 180 mins by liquid scintillation counting analysis
Method in brief: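 Guinea pig brain (minus cerebellum) P2 membranes in Tris-HCl. Incubated with [³H]-(+)-pentazocine (4.0 nM solution added) in pH 8.0 buffer, 25 °C for 180 min; nonspecific binding with haloperidol. Filtered through PEI-presoaked GF/B filters; scintillation counting. Compounds in 5% DMSO, six concentrations (10⁻⁵–10⁻¹⁰ M). […] At least three experiments.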

[2] = Displacement of [3H]-DTG from Sigma2 receptor in Dunkin Hartley guinea pig brain membrane after 120 mins by liquid scintillation counting analysis in presence of sigma1 blocker (+)-SKF-10047; parameters: species or system Cavia porcellus
Method in brief: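 Guinea pig brain P2 membranes incubated with 3 nM [³H]-DTG plus 400 nM (+)-SKF-10047 to block σ1 sites, Tris-HCl pH 8.0, 25 °C for 120 min; nonspecific binding with DTG. Filtration on PEI-presoaked GF/B filters, scintillation counting. […] At least three experiments.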

Cavia porcellus = species: Cavia porcellus; assay: Selectivity ratio of Ki for Sigma2 receptor in Dunkin Hartley guinea pig brain membrane to Ki for Sigma1 receptor in Dunkin Hartley guinea pig brain membrane
Method in brief: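 Guinea pig brain P2 membranes, minus cerebellum. σ1: [3H]-(+)-pentazocine, haloperidol for nonspecific binding, 25 °C for 180 min. σ2: 3 nM [3H]-DTG with 400 nM (+)-SKF-10047 masking σ1, DTG for nonspecific binding, 25 °C for 120 min. Six concentrations, 10⁻⁵ to 10⁻¹⁰. Filter-bound radioactivity counted. Hill-fit IC50 converted by Cheng–Prusoff, at least three experiments each; ratio σ2 Ki/σ1 Ki.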

[3] = molecular target: Voltage-gated inwardly rectifying potassium channel KCNH2 (Homo sapiens, UniProt Q12809); assay: Inhibition of human ERG expressed in HEK293 cells assessed as tail current at -50 mV holding potential by whole-cell patch clamp method
Voltage-gated inwardly rectifying potassium channel KCNH2, sequence (Q12809 whole entry): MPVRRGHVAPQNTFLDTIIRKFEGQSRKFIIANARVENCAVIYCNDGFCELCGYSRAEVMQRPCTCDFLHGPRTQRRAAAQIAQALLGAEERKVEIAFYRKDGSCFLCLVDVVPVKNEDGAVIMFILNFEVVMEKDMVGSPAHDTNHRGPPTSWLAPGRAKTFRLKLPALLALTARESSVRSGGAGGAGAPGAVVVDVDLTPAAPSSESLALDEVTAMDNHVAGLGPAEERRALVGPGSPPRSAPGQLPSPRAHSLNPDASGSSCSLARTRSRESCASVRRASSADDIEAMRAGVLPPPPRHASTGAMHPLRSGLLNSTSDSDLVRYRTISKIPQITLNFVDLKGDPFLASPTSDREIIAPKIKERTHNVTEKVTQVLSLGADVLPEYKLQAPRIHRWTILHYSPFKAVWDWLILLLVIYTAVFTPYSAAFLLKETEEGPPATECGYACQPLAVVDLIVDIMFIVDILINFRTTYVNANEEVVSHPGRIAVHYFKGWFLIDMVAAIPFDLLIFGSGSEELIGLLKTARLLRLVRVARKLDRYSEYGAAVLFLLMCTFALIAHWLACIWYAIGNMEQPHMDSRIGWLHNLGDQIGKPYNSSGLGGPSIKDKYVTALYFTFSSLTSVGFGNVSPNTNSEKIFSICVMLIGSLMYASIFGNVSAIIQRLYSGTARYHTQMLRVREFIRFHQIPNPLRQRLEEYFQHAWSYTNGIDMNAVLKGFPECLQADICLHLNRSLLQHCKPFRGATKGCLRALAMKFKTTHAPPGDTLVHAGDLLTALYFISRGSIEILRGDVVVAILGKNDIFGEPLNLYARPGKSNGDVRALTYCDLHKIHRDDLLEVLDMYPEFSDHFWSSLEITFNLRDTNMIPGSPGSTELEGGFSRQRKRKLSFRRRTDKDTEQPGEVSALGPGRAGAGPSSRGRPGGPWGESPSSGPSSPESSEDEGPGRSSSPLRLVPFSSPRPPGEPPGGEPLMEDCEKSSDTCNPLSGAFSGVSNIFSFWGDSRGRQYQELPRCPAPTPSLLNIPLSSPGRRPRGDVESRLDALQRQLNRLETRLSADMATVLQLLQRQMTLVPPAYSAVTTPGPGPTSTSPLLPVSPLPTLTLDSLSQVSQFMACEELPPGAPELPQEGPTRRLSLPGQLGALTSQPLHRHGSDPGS

[4] = Acute toxicity in po dosed Kun Ming mouse assessed as mortality after 24 hrs; type: organism-based; settings: in vivo
Method in brief: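 Mice, 10 per group, given a single oral dose (10 mL/kg) of 0.5% methylcellulose vehicle or test compound at 200, 500, 1000, 1500 or 2000 mg/kg. Survivors were counted 24 h after dosing and percent mortality per group was calculated. LD50 was derived by statistical analysis.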

Mus musculus [5] = assay: Toxicity in Kun Ming mouse assessed as reduction in the permanence time on the rotating rod at 80 mg/kg, ig measured after 30 to 120 mins by rotarod test; type: organism-based; settings: in vivo, po
Method in brief: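 Mice were pre-trained; any that could not stay 300 s on the rod at 10 rpm were excluded. Latency to fall from the rod rotating at 10 rpm was recorded 30, 60, 90 and 120 min after intragastric dosing. 8–10 mice per group.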

Mus musculus [6] = assay: Antiallodynic activity in Kun Ming mouse assessed as paw licking time at 160 mg/kg, ig administered 15 mins prior to formalin challenge measured after15 to 45 mins post formalin dosing; type: functional
Method in brief: (§1)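 Mice received 20 μL of 2.5% formalin (0.92% formaldehyde) in the dorsal right hind paw. Time spent licking or biting the paw was scored at 0–5 min (phase I) and 15–45 min (phase II), with a mirror behind the glass cylinder. Vehicle was 30% PEG 400 at 10 mL/kg, given 15 min before formalin. n = 10–12 per group. % antinociception = (LT_V − LT_D)/LT_V × 100.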

Mus musculus [7] = assay: Antiallodynic activity in Kun Ming mouse assessed as paw biting time at 160 mg/kg, ig administered 15 mins prior to formalin challenge measured after 15 to 45 mins post formalin dosing; type: functional; method in brief: as §1

Sigma non-opioid intracellular receptor 1, sequence (Q60492 whole entry): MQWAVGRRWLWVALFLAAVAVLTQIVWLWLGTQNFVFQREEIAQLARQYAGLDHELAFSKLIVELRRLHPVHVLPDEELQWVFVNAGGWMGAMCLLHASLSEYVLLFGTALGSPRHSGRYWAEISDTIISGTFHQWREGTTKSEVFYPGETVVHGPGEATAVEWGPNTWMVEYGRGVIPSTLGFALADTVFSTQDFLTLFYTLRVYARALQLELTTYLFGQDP

Ki [1] | Ki [2] | Ratio Ki (Cavia porcellus) | Structure (SMILES) | IC50 [3] | LD50 at 24 h [4] | Activity (Mus musculus [5]) | Time (Mus musculus [6]) | Time (Mus musculus [7])
580 nM | > 2000 nM |  | O=C1CCN(CCCOc2ccc(=O)n(-c3ccccc3)n2)CC1 |  |  |  |  | 
31.7 nM | 376 nM | 11.9 | CN1CCN(CCCOc2ccc(=O)n(-c3ccccc3)n2)CC1 |  |  |  |  | 
143 nM | 1440 nM | 10.1 | CC1CCN(CCCCOc2ccc(=O)n(-c3ccccc3)n2)CC1 |  |  |  |  | 
28 nM | 1460 nM | 52.3 | CC1CCN(CCCOc2ccc(=O)n(-c3ccccc3)n2)CC1 |  |  |  |  | 
46 nM | 1820 nM | 39.6 | CC1CC(C)CN(CCCOc2ccc(=O)n(-c3ccccc3)n2)C1 (stereo not given) |  |  |  |  | 
35 nM | 1100 nM | 31.4 | CC1CCN(CCCOc2ccc(=O)n(-c3ccc(Cl)cc3Cl)n2)CC1 |  |  |  |  | 
84.1 nM | 913 nM | 10.8 | CC1CCN(CCCOc2ccc(=O)n(-c3ccc4ccccc4c3)n2)CC1 |  |  |  |  | 
> 2000 nM | > 2000 nM |  | O=c1ccc(OCCN2CCCCC2)nn1-c1ccccc1 |  |  |  |  | 
66.3 nM | 502 nM | 7.6 | O=c1ccc(OCCCN2CCOCC2)nn1-c1ccccc1 |  |  |  |  | 
66.6 nM | 1430 nM | 21.4 | Cc1c(OCCCN2CCCCC2)nn(-c2ccc(Cl)c(Cl)c2)c(=O)c1C |  |  |  |  | 
45 nM | 902 nM | 20 | O=c1ccc(OCCCN2CCCCC2)nn1-c1cc(Cl)ccc1Cl |  |  |  |  | 
222 nM | 1370 nM | 6.2 | CC1CC(C)CN(CCCCOc2ccc(=O)n(-c3ccccc3)n2)C1 (stereo not given) |  |  |  |  | 
17 nM | > 2000 nM |  | O=c1ccc(OCCCN2CCCCC2)nn1-c1ccc(F)cc1 |  |  |  |  | 
21.4 nM | 1070 nM | 50.2 | O=c1ccc(OCCCN2CCCCC2)nn1-c1ccccc1 |  |  |  |  | 
55 nM | 1200 nM | 21.8 | CC1CCN(CCCOc2ccc(=O)n(-c3cccc(Cl)c3Cl)n2)CC1 |  |  |  |  | 
48 nM | 1620 nM | 33.6 | O=c1ccc(OCCCN2CCCCC2)nn1-c1cccc(Cl)c1Cl |  |  |  |  | 
> 2000 nM | > 2000 nM |  | O=c1ccc(OCCCN2CCCCC2)nn1C1CCCC1 |  |  |  |  | 
 | > 2000 nM |  | Cc1cc(OCCN2CCOCC2)nn1-c1ccc2ccccc2c1 |  |  | Toxic |  | 

Ki [1] | Ki [2] | Ratio Ki (Cavia porcellus) | Structure (SMILES) | IC50 [3] | LD50 at 24 h [4] | Activity (Mus musculus [5]) | Time (Mus musculus [6]) | Time (Mus musculus [7])
140 nM | 1510 nM | 10.8 | O=c1c2ccccc2c(OCCCN2CCCCC2)nn1-c1ccc(Cl)c(Cl)c1 |  |  |  |  | 
96.5 nM | 1170 nM | 12.1 | CCN(CC)CCCOc1ccc(=O)n(-c2ccccc2)n1 |  |  |  |  | 
25 nM | 809 nM | 32.3 | O=c1ccc(OCCCN2CCCCC2)nn1-c1ccc(Cl)cc1Cl |  |  |  |  | 
61.6 nM | 1550 nM | 25.1 | Cc1ccc(-n2nc(OCCCN3CCC(C)CC3)ccc2=O)cc1 |  |  |  |  | 
98.1 nM | 1120 nM | 11.4 | CC(C)N(CCCOc1ccc(=O)n(-c2ccccc2)n1)C(C)C |  |  |  |  | 
104 nM | 934 nM | 8.9 | O=c1c2c(c(OCCCN3CCCCC3)nn1-c1ccc(Cl)c(Cl)c1)CCCC2 |  |  |  |  | 
30.3 nM | 508 nM | 16.8 | CN1CCCN(CCCOc2ccc(=O)n(-c3ccccc3)n2)CC1 |  |  |  |  | 
43 nM | 1320 nM | 30.7 | CC1CCN(CCCOc2ccc(=O)n(-c3cc(Cl)cc(Cl)c3)n2)CC1 |  |  |  |  | 
19.8 nM | 1620 nM | 81.7 | CC1CCN(CCCOc2ccc(=O)n(-c3ccc(F)cc3)n2)CC1 |  |  |  |  | 
40.1 nM | 620 nM | 15.5 | CCN1CCN(CCCOc2ccc(=O)n(-c3ccccc3)n2)CC1 |  |  |  |  | 
30 nM | 1300 nM | 43.3 | O=c1ccc(OCCCN2CCCCC2)nn1-c1cc(Cl)cc(Cl)c1 |  |  |  |  | 
60 nM | 870 nM | 14.5 | CC1CCN(CCCOc2ccc(=O)n(-c3cc(Cl)ccc3Cl)n2)CC1 |  |  |  |  | 
74.1 nM | 895 nM | 12.1 | O=c1ccc(OCCCN2CCCCC2)nn1-c1ccc2ccccc2c1 |  |  |  |  | 
69 nM | 1280 nM | 18.6 | Cc1ccc(-n2nc(OCCCN3CCCCC3)ccc2=O)cc1 |  |  |  |  | 
108 nM | 818 nM | 7.57 | CN(C)CCCOc1ccc(=O)n(-c2ccccc2)n1 |  |  |  |  | 
124 nM | 1720 nM | 13.9 | O=c1ccc(OCCCCN2CCCCC2)nn1-c1ccccc1 |  |  |  |  | 
35.5 nM | 458 nM | 12.9 | O=c1ccc(OCCCN2CCCC2)nn1-c1ccccc1 |  |  |  |  | 

Structure (SMILES) | Ki [1] | Ki [2] | Ratio Ki (Cavia porcellus) | IC50 [3] | LD50 at 24 h [4] | Activity (Mus musculus [5]) | Time (Mus musculus [6]) | Time (Mus musculus [7])
O=c1ccc(OCCCN2CCCCC2)nn1-c1ccc(F)c(Cl)c1 | 10 nM | 1580 nM | 158 | 980 nM | 900 mg/kg |  |  | 
O=c1ccc(OCCCN2CCCCC2)nn1-c1ccc(Cl)cc1 | 9.8 nM | 1570 nM | 160 | 1450 nM | 754 mg/kg |  |  | 
CC1CCN(CCCOc2ccc(=O)n(-c3ccc(F)c(F)c3)n2)CC1 | 15 nM | 1700 nM | 113 | 2680 nM | 1300 mg/kg |  | 59.65 s | 56.43 s
CC1CCN(CCCOc2ccc(=O)n(-c3ccc(Cl)c(Cl)c3)n2)CC1 | 5 nM | 1740 nM | 348 | 1460 nM | 575 mg/kg |  |  | 
CC1CCN(CCCOc2ccc(=O)n(-c3ccc(Cl)cc3)n2)CC1 | 9.5 nM | 1780 nM |  |  | 717 mg/kg |  |  | 
CC1CCN(CCCOc2ccc(=O)n(-c3ccc(F)c(Cl)c3)n2)CC1 | 10 nM | 1630 nM | 163 | 2160 nM | 1530 mg/kg |  | 59.65 s | 56.43 s
O=c1ccc(OCCCN2CCCCC2)nn1-c1ccc(F)c(F)c1 | 8 nM | 1910 nM |  |  | 780 mg/kg |  |  | 
